Test results: ChEMBL document CHEMBL1146217, “Growth inhibition of Mycobacterium bovis, Mycobacterium tuberculosis and Mycobacterium avium in vitro: effect of 1-beta-D-2'-arabinofuranosyl and 1-(2'-deoxy-2'-fluoro-beta-D-2'-ribofuranosyl) pyrimidine nucleoside analogs” (J Med Chem, 2007)
In brackets after ≈: the same amount, converted by molar mass.

Key:
Mycobacterium avium = assay: Antimycobacterial activity against Mycobacterium avium ATCC 25291 at 100 ug/mL by microplate Alamar blue assay; type: functional
How it was run: (§1)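 MABA with M. bovis BCG, M. tuberculosis H37Ra or M. avium ATCC 25291. DMSO stocks (10 mg/mL) diluted in 7H9GC; final inoculum 2.5 × 10⁵ CFU/mL. Incubated 6 days, then alamar blue plus Tween 80 added and read by fluorescence after about 24 h. […]. Tested in triplicate at 100, 50, 10 and 1 µg/mL; two experiments, mean reported.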

[1] = test system: Mycobacterium tuberculosis; assay: Antimycobacterial activity against Mycobacterium tuberculosis H37Ra at 100 ug/mL by microplate Alamar blue assay; type: functional; how it was run: as §1
[2] = test system: Mycobacterium tuberculosis; assay: Antimycobacterial activity against Mycobacterium tuberculosis H37Ra at 10 ug/mL by microplate Alamar blue assay; type: functional; how it was run: as §1
[3] = test system: Mycobacterium tuberculosis; assay: Antimycobacterial activity against Mycobacterium tuberculosis H37Ra by microplate Alamar blue assay; type: functional
How it was run: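 Same alamar blue microplate setup (7H9GC, 2.5 × 10⁵ CFU/mL, 6 days, then dye read after about 24 h), using 2-fold compound dilutions. MIC90 is the lowest concentration giving about 90% inhibition relative to bacteria-only wells after background subtraction. Visual MIC is the lowest concentration preventing the blue-to-pink change.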

[4] = Toxicity against human foreskin fibroblast cells after 3 days by MTT test; type: cell-based
How it was run: (§2)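 MTT viability assay. Vero or HFF cells seeded at 2.5 × 10⁵ cells/well and left to attach 6-8 h. Exposed to compound at 100, 50, 25, 12.5, 6.3 and 1.5 µg/mL for 3 days at 37 °C, with a DMSO control. MTT added for 4 h, then solubilized overnight; absorbance read at 560-650 nm.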

Vero = assay: Toxicity against Vero cells after 3 days by MTT test; type: cell-based; conditions: chlorocebus sabaeus, 72 h; how it was run: as §2
[5] = test system: Mycobacterium tuberculosis; assay: Antimycobacterial activity against Mycobacterium tuberculosis H37Ra at 50 ug/mL by microplate Alamar blue assay; type: functional; how it was run: as §1
Proteus vulgaris = assay: Antibacterial activity against Proteus vulgaris ATCC 49132 after 16 to 20 hrs by broth microdilution method; type: functional
How it was run: (§3)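 Broth microdilution MIC. Exponentially growing bacteria diluted in sterile liquid medium to a final inoculum of 1 × 10⁴ CFU/mL. Cultured with compound dilutions for 16-20 h; compounds tested at 100, 50, 10 and 1 µg/mL. MIC taken as the concentration giving 100% inhibition of bacterial growth.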

Bacillus subtilis = assay: Antibacterial activity against Bacillus subtilis ATCC 6633 after 16 to 20 hrs by broth microdilution method; type: functional; conditions: Bacillus subtilis, ATCC 6633; how it was run: as §3
Streptococcus pneumoniae = assay: Antibacterial activity Streptococcus pneumoniae ATCC 49619 after 16 to 20 hrs by broth microdilution method; type: functional; conditions: Streptococcus pneumoniae, ATCC 49619; how it was run: as §3
Escherichia coli = assay: Antibacterial activity against Escherichia coli ATCC 25922 after 16 to 20 hrs by broth microdilution method; type: functional; conditions: Escherichia coli, ATCC 25922; how it was run: as §3
Staphylococcus aureus = assay: Antibacterial activity against Staphylococcus aureus ATCC 25923 after 16 to 20 hrs by broth microdilution method; type: functional; how it was run: as §3
Streptococcus pyogenes = assay: Antibacterial activity Streptococcus pyogenes ATCC 19615 after 16 to 20 hrs by broth microdilution method; type: functional; conditions: Streptococcus pyogenes, ATCC 19615; how it was run: as §3
Pseudomonas aeruginosa = assay: Antibacterial activity against Pseudomonas aeruginosa […] after 16 to 20 hrs by broth microdilution method; type: functional; conditions: Pseudomonas aeruginosa, ATCC 13048; how it was run: as §3
Salmonella typhimurium = assay: Antibacterial activity against Salmonella Typhimurium after 16 to 20 hrs by broth microdilution method; type: functional, Salmonella enterica subsp. enterica serovar Typhimurium; conditions: Salmonella enterica; how it was run: as §3
[6] = test system: Staphylococcus epidermidis; assay: Antibacterial activity against Staphylococcus epidermidis ATCC 14990 after 16 to 20 hrs by broth microdilution method; type: functional; how it was run: as §3
Listeria monocytogenes = assay: Antibacterial activity Listeria monocytogenes ATCC 15313 after 16 to 20 hrs by broth microdilution method; type: functional; conditions: Listeria monocytogenes, ATCC 15313; how it was run: as §3
Klebsiella aerogenes = assay: Antibacterial activity against Enterobacter aerogenes after 16 to 20 hrs by broth microdilution method; type: functional; conditions: Klebsiella aerogenes; how it was run: as §3
Enterococcus faecalis = assay: Antibacterial activity Enterococcus faecalis ATCC 29212 after 16 to 20 hrs by broth microdilution method; type: functional; conditions: Enterococcus faecalis, ATCC 29212; how it was run: as §3

SMILES: O=c1[nH]c(=O)n([C@@H]2O[C@H](CO)[C@@H](O)[C@@H]2O)cc1C(O)C(Br)Br (stereo partly specified)
- inhibition at 100 µg/mL (Mycobacterium avium): 0%
- inhibition at 100 µg/mL [1]: 0%

SMILES: O=c1[nH]c(=O)n([C@@H]2O[C@H](CO)[C@@H](O)[C@@H]2O)cc1Br
- inhibition at 100 µg/mL (Mycobacterium avium): 0%
- inhibition at 100 µg/mL [1]: 0%

SMILES: Cc1cn([C@@H]2O[C@H](CO)[C@@H](O)[C@@H]2O)c(=O)[nH]c1=S
- inhibition at 100 µg/mL (Mycobacterium avium): 0%
- inhibition at 100 µg/mL [1]: 0%

SMILES: CCCCCCCCCCCCC#Cc1cn([C@@H]2O[C@H](CO)[C@@H](O)[C@@H]2O)c(=O)[nH]c1=O
- inhibition at 100 µg/mL (Mycobacterium avium): 0%
- inhibition at 10 µg/mL [2]: 50%
- inhibition at 100 µg/mL [1]: 100%
- MIC90 [3]: 10 µg/mL (≈ 22.9 µM)
- CC50 at 72 h [4]: > 100 µg/mL
- CC10 (Vero): > 100 µg/mL
- inhibition at 50 µg/mL [5]: 100%

SMILES: CCCCCCCCCCCCC#Cc1cn([C@@H]2O[C@H](CO)[C@@H](O)[C@H]2F)c(=O)[nH]c1=O
- MIC (Proteus vulgaris): > 100 µg/mL
- inhibition at 100 µg/mL (Mycobacterium avium): 20%
- inhibition at 10 µg/mL [2]: 50%
- MIC (Bacillus subtilis): > 100 µg/mL
- inhibition at 100 µg/mL [1]: 100%
- MIC (Streptococcus pneumoniae): > 100 µg/mL
- MIC (Escherichia coli): > 100 µg/mL
- Inhibition (Staphylococcus aureus): 100%
- MIC (Staphylococcus aureus; Staphylococcus aureus, ATCC 25923): 100 µg/mL (≈ 228 µM)
- MIC (Streptococcus pyogenes): > 100 µg/mL
- MIC90 [3]: 10 µg/mL (≈ 22.8 µM)
- MIC (Pseudomonas aeruginosa): > 100 µg/mL
- CC50 at 72 h [4]: > 100 µg/mL
- MIC (Salmonella typhimurium): > 100 µg/mL
- CC10 (Vero): > 100 µg/mL
- inhibition at 50 µg/mL [5]: 100%
- Inhibition [6]: 100%
- MIC ([6]; Staphylococcus epidermidis, ATCC 14990): 100 µg/mL (≈ 228 µM)
- MIC (Listeria monocytogenes): > 100 µg/mL
- MIC (Klebsiella aerogenes): > 100 µg/mL
- MIC (Enterococcus faecalis): > 100 µg/mL

SMILES: CCCc1ccc(C#Cc2cn([C@@H]3O[C@H](CO)[C@@H](O)[C@@H]3O)c(=O)[nH]c2=O)cc1
- inhibition at 100 µg/mL (Mycobacterium avium): 25%
- inhibition at 100 µg/mL [1]: 100%
- MIC90 [3]: 100 µg/mL (≈ 259 µM)
- CC50 at 72 h [4]: > 100 µg/mL
- CC10 (Vero): > 100 µg/mL
- inhibition at 50 µg/mL [5]: 50%

SMILES: CCOC(=O)/C=C/c1cn([C@@H]2O[C@H](CO)[C@@H](O)[C@H]2F)c(=O)[nH]c1=O
- inhibition at 100 µg/mL (Mycobacterium avium): 0%
- inhibition at 100 µg/mL [1]: 0%

SMILES: CCOC(=O)C(Cl)C(O)c1cn([C@@H]2O[C@H](CO)[C@@H](O)[C@H]2F)c(=O)[nH]c1=O (stereo partly specified)
- inhibition at 100 µg/mL (Mycobacterium avium): 0%
- inhibition at 100 µg/mL [1]: 0%

SMILES: CCOC(=O)C(Br)C(O)c1cn([C@@H]2O[C@H](CO)[C@@H](O)[C@H]2F)c(=O)[nH]c1=O (stereo partly specified)
- inhibition at 100 µg/mL (Mycobacterium avium): 0%
- inhibition at 100 µg/mL [1]: 0%

SMILES: O=c1[nH]c(=O)n([C@@H]2O[C@H](CO)[C@@H](O)[C@H]2F)cc1Br
- inhibition at 100 µg/mL (Mycobacterium avium): 0%
- inhibition at 100 µg/mL [1]: 0%

SMILES: O=C(O)/C=C/c1cn([C@@H]2O[C@H](CO)[C@@H](O)[C@@H]2O)c(=O)[nH]c1=O
- inhibition at 100 µg/mL (Mycobacterium avium): 0%
- inhibition at 100 µg/mL [1]: 0%

SMILES: COC(CI)c1cn([C@@H]2O[C@H](CO)[C@@H](O)[C@@H]2O)c(=O)[nH]c1=O (stereo partly specified)
- inhibition at 100 µg/mL (Mycobacterium avium): 0%
- inhibition at 100 µg/mL [1]: 0%

SMILES: CCCCCC#Cc1cn([C@@H]2O[C@H](CO)[C@@H](O)[C@@H]2O)c(=O)[nH]c1=O
- inhibition at 100 µg/mL (Mycobacterium avium): 0%
- inhibition at 100 µg/mL [1]: 25%

SMILES: CCCCCCCCC#Cc1cn([C@@H]2O[C@H](CO)[C@@H](O)[C@@H]2O)c(=O)[nH]c1=O
- inhibition at 100 µg/mL (Mycobacterium avium): 50%
- inhibition at 10 µg/mL [2]: 10%
- inhibition at 100 µg/mL [1]: 100%
- MIC90 [3]: 100 µg/mL (≈ 263 µM)
- CC50 at 72 h [4]: > 100 µg/mL
- CC10 (Vero): > 100 µg/mL
- inhibition at 50 µg/mL [5]: 50%
